Laboratory results from ChEMBL document CHEMBL5712908, “A genome-wide RNAi screen reveals essential therapeutic targets of breast cancer stem cells” (2019).
Active and inactive are the calls of the source. No cut-off for these calls is given here.

Columns and labels:
Breast cancer cell line [1] = assay: Antitumor activity against human reimplanted CRCM434 negative breast cancer cells orthotopically xenografted in NSG mouse model of PDX assessed as reduction tumor volume at 50 mg/kg, ip 5 out of 7 for 2 weeks by limiting dilation analysis; assay type: functional, organism-based
In short: (§1)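 After 2 weeks of i.p. treatment (3 mg/kg daily or 50 mg/kg 5 of 7 days), dissociated PDX tumour cells reimplanted into secondary NSG mice at 50, 500 or 5,000 cells. A mouse counted as tumour-bearing once a tumour reached 10 mm. bCSC frequency per 10,000 cells estimated by ELDA; pairwise chi-square test.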

SUM149PT [2] = assay: Anticancer activity against human SUM149 cells assessed as ALDHbr cells at 10 uM by LSR2 cytometer (reference value: 4.8%); assay type: functional
SUM-159-PT [3] = assay: Induction of apoptosis in human SUM159 cells expressing ALDHbr upto 100 uM incubated for 72 hrs by ALDEFLUOR/YO-PRO-3/ Hoechst 33342 staining based high content imaging microscopic analysis; assay type: functional, cell-based
In short: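 SUM159 at 3,000 cells/well on collagen plates, dosed at 6, 24 and 48 h post-seeding; 0.1% DMSO negative control, cisplatin positive control. At 72 h stained 30 min at 37°C with ALDEFLUOR, YO-PRO-3 and Hoechst 33342, then imaged ice-cold. YO-PRO-3-positive nuclei (above untreated signal) counted over total cells, per ALDHbr/ALDH- subpopulation; n = 6.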

Breast cancer cell line [4] = assay: Synergistic apoptosis activity in patient-derived breast cancer cells orthotopically xenografted in NSG mouse model of PDX assessed as increase in cleaved caspase-3 at 50 mg/kg, ip 5 out of 7 for 2 weeks cotreated with salinomycin by Immunostaining analysis; assay type: functional, organism-based; details: Homo sapiens
In short: (§2)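 Paraffin sections of treated PDX tumours deparaffinised and subjected to antigen retrieval in citrate buffer pH 6. Peroxidase staining with ready-to-use Ki67 or cleaved caspase-3 antibody, DAB substrate, haematoxylin counterstain. Proportion of positive cells quantified; n = 3; t-test.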

SUM149PT [5] = assay: Anticancer activity against human SUM149 cells assessed as ALDHbr cells at 1 mM by LSR2 cytometer (reference value: 4.8%); assay type: functional; design: dose or concentration left out as unconfirmed
SUM-159-PT [6] = assay: Synergistic anticancer activity against human SUM159 cells assessed as decrease in secondary tumor sphere formation at 62 nM incubated for 72 hrs in presence of salinomycin by Extreme limiting dilution analysis; assay type: functional
In short: (§3)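 72 h adherent pretreatment (Sal/JQ1 62 nM/62 nM; docetaxel added at 2 nM where used), then single cells plated in ultra-low attachment 96-well plates in serum-free mammary epithelium basal medium at 25/10/5/3/2/1 cells/well (18–36 wells/condition). Wells with ≥1 sphere after 10 days scored positive; sphere-forming frequency by ELDA. Secondary spheres from dissociated primary spheres. n = 4; pairwise chi-square.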

Breast cancer cell line [7] = assay: Synergistic antitumor activity against human CRCM404 negative breast cancer cells xenografted in NSG mouse model of PDX assessed as reduction metastasis formation in lung at 50 mg/kg, ip 5 out of 7 for 2 weeks cotreated with salinomycin; assay type: functional, organism-based
In short: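 Luciferase-expressing PDX cells sorted H2Kd⁻ and viable, 100,000 in 100 μl PBS injected in NSG tail vein. From the next day, salinomycin 3 mg/kg i.p. daily and/or JQ1 50 mg/kg i.p. 5 of 7 days for 2 weeks. Lungs and liver imaged by bioluminescence after i.p. luciferin 30 mg/kg; normalised photon flux; 10 mice/group; Wilcoxon test.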

Breast cancer cell line [8] = assay: Antitumor activity against human reimplanted CRCM404 negative breast cancer cells orthotopically xenografted in NSG mouse model of PDX assessed as reduction tumor volume at 50 mg/kg, ip 5 out of 7 for 2 weeks by limiting dilation analysis; assay type: functional, organism-based; in short: as §1
SUM-159-PT [9] = assay: Synergistic anticancer activity against human SUM159 cells assessed as decrease in docetaxel induced primary tumor sphere formation at 62 nM incubated for 72 hrs in presence of salinomycin by Extreme limiting dilution analysis; assay type: functional, cell-based; in short: as §3
Breast cancer cell line [10] = assay: Synergistic antitumor activity against human CRCM404 negative breast cancer cells orthotopically xenografted in NSG mouse model of PDX assessed as reduction ALDHbr cells at 50 mg/kg, ip 5 out of 7 for 2 weeks cotreated with salinomycin by LSR2 cytometer analysis; assay type: functional
SUM149PT [11] = assay: Antitumor activity against human SUM149 cells assessed as K-score by measuring ALDHbr cells by LSR2 cytometer; assay type: functional
In short: (§4)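 Cell lines exposed for 72 h in adherent culture to a range of concentrations centred on the MTS-derived IC50. ALDHbr proportion measured by ALDEFLUOR flow cytometry (LSR2). K-score is the linear regression coefficient, on log10-transformed doses, between the untreated condition and the dose predicted to give a 50% decrease or increase in ALDHbr proportion versus control.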

Breast cancer cell line [12] = assay: Synergistic antitumor activity against patient-derived breast cancer cells orthotopically xenografted in NSG mouse model of PDX assessed as reduction in Ki67 cells at 50 mg/kg, ip 5 out of 7 for 2 weeks cotreated with salinomycin by Immunostaining analysis; assay type: functional, organism-based; details: Homo sapiens; in short: as §2
[13] = Antitumor activity against human BrCa-MZ-01 cells assessed as K-score by measuring ALDHbr cells by LSR2 cytometer; assay type: functional; in short: as §4
Breast cancer cell line [14] = assay: Synergistic antitumor activity against human CRCM434 negative breast cancer cells orthotopically xenografted in NSG mouse model of PDX assessed as reduction ALDHbr cells at 50 mg/kg, ip 5 out of 7 for 2 weeks cotreated with salinomycin by LSR2 cytometer analysis; assay type: functional
Breast cancer cell line [15] = assay: Antitumor activity against human CRCM494 negative breast cancer cells orthotopically xenografted in NSG mouse model of PDX assessed as reduction in tumor volume at 50 mg/kg, ip 5 out of 7 for 2 weeks; assay type: functional, organism-based
In short: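 Chemo-naïve triple-negative PDX cells injected at 100,000 per fat pad, two fat pads per NSG mouse. At ~80 mm³ tumours, mice received i.p. 3 mg/kg daily for 14 days or 50 mg/kg 5 of 7 days for 2 weeks; placebo was DMSO/HPCD 10% (1:9). Five mice (10 tumours) per group. Tumour growth monitored; after 2 weeks tumours dissociated, mouse cells excluded via anti-H2Kd, ALDHbr measured by ALDEFLUOR flow cytometry and normalised to vehicle.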

SUM-159-PT [16] = assay: Antitumor activity against human SUM159 cells assessed as K-score by measuring ALDHbr cells by LSR2 cytometer; assay type: functional; in short: as §4
SUM-159-PT [17] = assay: Anticancer activity against human SUM159 cells expressing BFP assessed as reduction in ALDHbr cell at 5 to 500 nM by LSR2 cytometer analysis; assay type: functional, cell-based; details: dose 5-500 nM

## Cc1sc2c(c1C)C(c1ccc(Cl)cc1)=N[C@@H](CC(=O)OC(C)(C)C)c1nnc(C)n1-2
Breast cancer cell line [1]
  Activity: Active
SUM149PT [2]
  Activity: 5.1%
SUM-159-PT [3]
  Activity: Active
Breast cancer cell line [4]
  Activity: inactive
SUM149PT [5]
  Activity: 1.2%
SUM-159-PT [6]
  fold change (FC): 5.4
Breast cancer cell line [7]
  Activity: Active
Breast cancer cell line [8]
  Activity: Active
SUM-159-PT [9]
  Activity: Active
Breast cancer cell line [10]
  fold change (FC): 2
SUM149PT [11]
  Activity: -0.13
Breast cancer cell line [12]
  Activity: Active
[13]
  Activity: -0.03
Breast cancer cell line [14]
  fold change (FC): 2
Breast cancer cell line [15]
  Activity: Active
SUM-159-PT [16]
  Activity: -0.2
SUM-159-PT [17]
  Activity: Active
